Results: ChEMBL document CHEMBL3856274, “Sydnone Cycloaddition Route to Pyrazole-Based Analogs of Combretastatin A4” (J Med Chem, 2016)
Activity calls are given as the source filed them. The rule behind the calls is not given here.

Key:
[1] = system: HUVEC; assay: Growth inhibition of HUVEC after 72 hrs by crystal violet staining-based assay; format: functional; details: Homo sapiens
Method in brief: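 HUVECs at 5 × 10^3/well on gelatin-coated plates were allowed to adhere for 24 h, then given a drug concentration series in EBM (≥8 wells per concentration) for 72 h at 37 °C. Cells were fixed in 3.7% formalin and stained with 1% crystal violet, which was solubilized in 10% acetic acid and read at A590 with background correction. % growth inhibition from ≥3 independent experiments was plotted against log concentration to give GI50.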

[2] = system: HUVEC; assay: Disruption of interphase microtubule in HUVEC assessed as change in cell morphology at 1 uM after 90 mins by DAPI staining-based immunofluorescence assay; details: Homo sapiens
Method in brief: (§1)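 HUVECs seeded on fibronectin-coated chamber slides. Drug diluted in EBM from 20 mM DMSO stock. Exposure 250 nM for 30 min or 1 µM for 90 min. Fixed in 3.7% formalin and permeabilised in 0.1% Triton X-100. Stained for β-tubulin by antibody, F-actin by phalloidin and nuclei by DAPI, then imaged by immunofluorescence.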

[3] = system: HUVEC; assay: Disruption of interphase microtubule in HUVEC assessed as formation of actin stress fiber at 1 uM after 90 mins by phalloidin/DAPI staining-based immunofluorescence assay; format: cell-based; details: Homo sapiens; method in brief: as §1
[4] = system: HUVEC; assay: Disruption of interphase microtubule in HUVEC assessed as change in cell morphology at 250 nM after 30 mins by DAPI staining-based immunofluorescence assay; details: Homo sapiens
Method in brief: (§2)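 HUVECs (supplemented medium, 10% FCS final, used up to 5 passages) plated on fibronectin-coated chamber slides at 2.5 × 10^4 or 5 × 10^4 cells/well. Treated with drug (dilutions in EBM from 20 mM DMSO stock) or vehicle for 30 min. Then fixed in 3.7% formalin, permeabilized in 0.1% Triton X-100, and stained for β-tubulin (antibody), F-actin (phalloidin) and nuclei (DAPI).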

[5] = system: HUVEC; assay: Disruption of interphase microtubule in HUVEC assessed as change in cell shape at 250 nM after 30 mins by DAPI staining-based immunofluorescence assay; details: Homo sapiens; method in brief: as §2
[6] = system: HUVEC; assay: Disruption of interphase microtubule in HUVEC assessed as formation of actin stress fiber at 250 nM after 30 mins by phalloidin/DAPI staining-based immunofluorescence assay; format: cell-based; details: Homo sapiens; method in brief: as §1
[7] = system: HUVEC; assay: Activation of ROCK in HUVEC assessed as phosphorylation of myosin light chain at 50 to 500 nM after 15 mins by Western blot method; format: cell-based; details: Homo sapiens
Method in brief: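 HUVECs seeded on gelatin at 5 × 10^4 cells/well and grown 7 days without medium change. Drugs diluted in EBM from 20 mM DMSO stock and applied 15 min. Proteins extracted in LDS buffer. Western blot for dually phosphorylated MLC, with actin reprobe for loading. Band intensity given as fold-change over vehicle. Mean of 3-4 independent experiments ± SEM.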

[8] = system: HUVEC; assay: Induction of HUVEC monolayer permeability assessed as increase in passage of FITC-dextran through cell monolayer at 50 nM preincubated for 30 mins followed by compound washout and addition of FITC-dextran for 30 mins by fluorescence assay; format: functional, cell-based; details: Homo sapiens
Method in brief: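 HUVECs seeded at 5 × 10^4 per fibronectin-coated 3 µm-pore insert and cultured 5 days to a confluent monolayer. Drug 50 nM for 30 min at 37 °C, then replaced with FITC-dextran (0.8 mg/mL) for 30 min. Lower-well fluorescence read at ex 488/em 525 and expressed as % of a cell-free insert. Mean of 3 independent experiments ± SEM.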

[9] = system: SW1222; assay: Induction of necrosis in human SW1222 cells xenografted in SCID mouse at 0.227 mmol/kg administered as single dose measured after 24 hrs by hematoxylin/eosin staining-based microscopic method; format: functional, cell-based
Method in brief: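 SW1222 cells (5 × 10^6) injected s.c. into the rear dorsum of female SCID mice (8–12 weeks). Tumours treated at about 8 mm mean diameter with a single dose of 0.227 mmol/kg in […]/NaCl, 10 mL/kg. Tumours excised at 24 h. Necrosis scored on 5 µm H&E sections by Chalkley point counting.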

[10] = Toxicity in SCID mouse; format: organism-based; details: in vivo
[11] = system: HUVEC; assay: Disruption of interphase microtubule in HUVEC assessed as change in cell shape and morphology at 250 nM preincubated for 30 mins followed by compound washout measured after 60 mins by DAPI staining-based immunofluorescence assay; details: Homo sapiens
Method in brief: (§3)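 HUVECs on fibronectin-coated chamber slides were exposed to 250 nM drug or vehicle for 30 min at 37 °C. Cells were washed four times with serum-containing medium, incubated 30 min, washed again and incubated a further 30 min (60 min recovery). They were then fixed in 3.7% formalin, permeabilized with 0.1% Triton X-100, and stained for β-tubulin, F-actin (phalloidin) and DAPI.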

[12] = system: HUVEC; assay: Disruption of interphase microtubule in HUVEC assessed as formation of actin stress fiber at 250 nM preincubated for 30 mins followed by compound washout measured after 60 mins by DAPI staining-based immunofluorescence assay; format: cell-based; details: Homo sapiens; method in brief: as §3

With COc1cc2c(c(OC)c1OC)-c1ccc(OC)c(=O)cc1[C@@H](NC(C)=O)CC2 [COLCHICINE] the GI50 [1] was 25 nM, the Activity [2] was “Active” and the Activity [3] was “Active”.
For COc1ccc(-c2cn[nH]c2-c2cc(OC)c(OC)c(OC)c2)cc1O, the GI50 [1] was greater than 5000 nM.
With COc1ccc(-c2cn(C)nc2-c2cc(OC)c(OC)c(OC)c2)cc1O the GI50 [1] was greater than 5000 nM.
For COc1ccc(-c2ccnn2-c2cc(OC)c(OC)c(OC)c2)cc1O, the GI50 [1] was 28 nM, the Activity [4] was “Active” and the Activity [5] was “Active”.
In the case of COc1ccc(-c2nn(C)cc2-c2cc(OC)c(OC)c(OC)c2)cc1O, the GI50 [1] was 256 nM.
With COc1ccc(-c2nn(Cc3ccccc3)cc2-c2cc(OC)c(OC)c(OC)c2)cc1O the GI50 [1] was greater than 2000 nM.
COc1ccc(-c2cnn(Cc3ccccc3)c2-c2cc(OC)c(OC)c(OC)c2)cc1O showed a GI50 [1] greater than 2500 nM.
COc1ccc(-n2nccc2-c2cc(OC)c(OC)c(OC)c2)cc1O gave a GI50 [1] greater than 750 nM.
Work on COc1ccc(-c2cnn(C)c2-c2cc(OC)c(OC)c(OC)c2)cc1O yielded a GI50 [1] of 68 nM.
With COc1ccc(/C=C\c2cc(OC)c(OC)c(OC)c2)cc1OP(=O)(O)O [FOSBRETABULIN DISODIUM] the GI50 [1] was 8 nM, the Activity [4] was “Active” and the Activity [6] was “Active”. For the same compound, the Activity [7] was “Active”, the Activity [8] was “Active” and the Activity [9] was “Active”.
Compound COc1ccc(-c2c(-c3cc(OC)c(OC)c(OC)c3)cnn2Cc2ccccc2)cc1O has a GI50 [1] greater than 750 nM.
With COc1ccc(-c2[nH]ncc2-c2cc(OC)c(OC)c(OC)c2)cc1O the MTD [10] was greater than 162 mg/kg, the GI50 [1] was 7 nM and the Activity [4] was “Active”. The Activity [5] was “Active”, the Activity [11] was “Active” and the Activity [12] was “Active”. For the same compound, the Activity [7] was “Active”, the Activity [8] was “Active” and the Activity [9] was “Active”.
With COc1ccc(-c2c(-c3cc(OC)c(OC)c(OC)c3)cnn2C)cc1O the GI50 [1] was 118 nM.
Work on COc1ccc(-c2cn(Cc3ccccc3)nc2-c2cc(OC)c(OC)c(OC)c2)cc1O yielded a GI50 [1] greater than 5000 nM.
